# Results pooled from the literature.
# Protocols differ between the studies behind these lines.
# Read-out: cell growth or viability
Structure (SMILES),cell line,technique,time,IC50
C=C(F)C(=O)N1CCN(c2nc(OC[C@@H]3CCCN3C)nc3c2CCN(c2cccc4cccc(Cl)c24)C3)C[C@@H]1CC#N,UMUC3,ATP luminescence,,294 nM
Nc1n[nH]c2nc(-c3cccc(O)c3)cc(-c3cc4ccccc4nc3N3CCOCC3)c12,Caco-2,MTT,72 h,625 nM
COc1nc(NCc2cn(-c3ccc(C(=O)Nc4ccc(C(F)(F)F)cc4)cc3)nn2)nc(OC)n1,Caco-2,MTT,72 h,171 nM
CCOc1nc(-c2cccc(O)c2)cc(-c2cc3cc(Cl)ccc3nc2N2CCOCC2)c1C#N,Caco-2,MTT,72 h,117 nM
COc1cc2c3c(n(CCCN4CCOCC4)c(=O)c2cc1OC)-c1nc2c(cc1C3=O)OCO2,TC-32,MTS,72 h,569 nM
CC(C)Oc1ccc(S(=O)(=O)c2ccc(Oc3cc(OCC(N)=O)c(C(=O)C(Cl)Cl)cc3[N+](=O)[O-])cc2)cc1,NCI-H1650,MTT,72 h,460 nM
COc1cc2c3c(n(CCCNCCO)c(=O)c2cc1OC)-c1nc2c(cc1C3=O)OCO2,TC-32,MTS,72 h,104 nM
COc1cccc2c1C(=O)c1c(O)c3c(c(O)c1C2=O)C[C@@](O)(C(=O)CO)C[C@@H]3O[C@H]1C[C@H](N)[C@H](O)[C@H](C)O1,Caco-2,MTT,72 h,1010 nM
CCCOc1nc(-c2cccc(O)c2)cc(-c2cc3ccccc3nc2N2CCOCC2)c1C#N,Caco-2,MTT,72 h,130 nM
COc1nc(NCc2cn(-c3ccc(C(=O)Nc4ccc(F)cc4)cc3)nn2)nc(OC)n1,Caco-2,MTT,72 h,1030 nM
COc1cc2c3c(n(CCCNC(C)C)c(=O)c2cc1OC)-c1nc2c(cc1C3=O)OCO2,TC-32,MTS,72 h,55 nM
N[C@H]1CC[C@H](N[C@@H]2C[C@H]2c2ccccc2)CC1,TC-32,resazurin,,178000 nM
CCOc1nc(-c2cccc(O)c2)cc(-c2cc3ccccc3nc2N2CCOCC2)c1C#N,Caco-2,MTT,72 h,141 nM
COc1nc(NCc2cn(-c3ccc(NC(=O)c4ccc([N+](=O)[O-])cc4)cc3)nn2)nc(OC)n1,Caco-2,MTT,72 h,658 nM
C=CC(=O)N1CCN(c2nc(=O)n(-c3c(C)ccnc3C(C)C)c3nc(-c4c(O)cccc4F)c(F)cc23)[C@@H](C)C1,UMUC3,ATP luminescence,,48.8 nM
CC(C)c1ccccc1[C@@H]1CCCN1C1CC2(CCN(c3ccc(C(=O)NS(=O)(=O)c4ccc(NC[C@H]5CC[C@](C)(O)CC5)c([N+](=O)[O-])c4)c(Oc4cnc5[nH]ccc5c4)c3)CC2)C1,SU-DHL-4,ATP luminescence,48 h,2.7 nM
COc1nc(NCc2cn(-c3ccc(NC(=O)c4ccc(C)cc4)cc3)nn2)nc(OC)n1,Caco-2,MTT,72 h,751 nM
